Source: ChEMBL document CHEMBL1138748, “A prodrug approach toward the development of water soluble fluoroquinolones and structure--activity relationships of quinoline-3-carboxylic acids” (2004)
In brackets after ≈: the same amount, converted by molar mass.

How the values were obtained:
Assay type in all cases: functional
Staphylococcus aureus [1] = experiment: Antibacterial activity against Staphylococcus aureus strain 29213
How it was run: (§1)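 Broth microdilution MIC run to NCCLS standards: serial 2-fold dilutions in cation-adjusted Mueller–Hinton broth, inoculum ~5 × 10^5 CFU/mL, incubated 35 °C for 18–24 h. Trays were read by eye, and the MIC was taken as the lowest concentration giving complete growth inhibition (no visible turbidity).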

Escherichia coli [2] = experiment: Antibacterial activity against Escherichia coli strain 25922; how it was run: as §1
Staphylococcus aureus [3] = experiment: Antibacterial activity against Staphylococcus aureus strain St au 33591 MRSA; how it was run: as §1
Pseudomonas aeruginosa [4] = experiment: Antibacterial activity against Pseudomonas aeruginosa strain 27853; how it was run: as §1
Enterococcus faecalis [5] = experiment: Antibacterial activity against Enterococcus faecalis strain 29212; how it was run: as §1
Staphylococcus aureus [6] = experiment: Antibacterial activity against Staphylococcus aureus strain St au 29213; how it was run: as §1
Staphylococcus aureus [7] = experiment: Antibacterial activity against methicillin susceptible Staphylococcus aureus
How it was run: (§2)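 Broth microdilution per NCCLS standards: serial 2-fold dilutions in cation-adjusted Mueller–Hinton broth, inoculum ~5 × 10^5 CFU/mL, 35 °C for 18–24 h, visual read; MIC = lowest concentration giving complete growth inhibition (no visible turbidity). Reference strains, e.g. S. aureus 29213 (susceptible) and 33591 (MRSA).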

Escherichia coli [8] = experiment: Antibacterial activity against Escherichia coli; how it was run: as §1
Pseudomonas aeruginosa [9] = experiment: Antibacterial activity against Pseudomonas aeruginosa; how it was run: as §1
Enterococcus faecalis [10] = experiment: Antibacterial activity against Enterococcus faecalis; how it was run: as §1
Staphylococcus aureus [11] = experiment: Antibacterial activity against methicillin resistant Staphylococcus aureus; how it was run: as §2

Structure (SMILES) | MIC (Staphylococcus aureus [1]) [µg/mL] | MIC (Escherichia coli [2]) [µg/mL] | MIC (Staphylococcus aureus [3]) [µg/mL] | MIC (Pseudomonas aeruginosa [4]) [µg/mL] | MIC (Enterococcus faecalis [5]) [µg/mL] | MIC (Staphylococcus aureus [6]) [µg/mL] | MIC (Staphylococcus aureus [7]) [µg/mL] | MIC (Escherichia coli [8]) [µg/mL] | MIC (Pseudomonas aeruginosa [9]) [µg/mL] | MIC (Enterococcus faecalis [10]) [µg/mL] | MIC (Staphylococcus aureus [11]) [µg/mL]
NCC1CCN(c2nc3c(cc2F)c(=O)c(C(=O)O)cn3-c2ccc(O)cc2)C1 (stereo not drawn) | – | 3.13 (≈ 7.86 µM) | 1.56 (≈ 3.92 µM) | 6.25 (≈ 15.7 µM) | 3.13 (≈ 7.86 µM) | 0.4 (≈ 1 µM) | – | – | – | – | –
C[C@@H](N)[C@H]1CCN(c2nc3c(cc2F)c(=O)c(C(=O)O)cn3-c2ccc(O)cc2)C1 | – | 6.25 (≈ 15.2 µM) | 1.56 (≈ 3.78 µM) | 12.5 (≈ 30.3 µM) | 12.5 (≈ 30.3 µM) | 1.56 (≈ 3.78 µM) | – | – | – | – | –
N[C@@H]1CN(c2nc3c(cc2F)c(=O)c(C(=O)O)cn3-c2ccc(O)cc2)CC12CC2 | – | 1.56 (≈ 3.8 µM) | 1.56 (≈ 3.8 µM) | 3.13 (≈ 7.63 µM) | 25 (≈ 60.9 µM) | 1.56 (≈ 3.8 µM) | – | – | – | – | –
CN1CCN(c2cc3c(cc2F)c(=O)c(C(=O)O)cn3-c2ccc(O)cc2)CC1 | – | < 0.05 | 0.2 (≈ 0.503 µM) | 0.78 (≈ 1.96 µM) | 0.78 (≈ 1.96 µM) | 0.1 (≈ 0.252 µM) | 0.1 (≈ 0.252 µM) | 0.05 (≈ 0.126 µM) | 0.78 (≈ 1.96 µM) | 0.78 (≈ 1.96 µM) | 0.1 (≈ 0.252 µM)
CN1CCN(c2cc3c(cc2F)c(=O)c(C(=O)O)cn3-c2ccc(OP(=O)(O)O)cc2)CC1 | – | – | – | – | – | – | 1.56 (≈ 3.27 µM) | 0.2 (≈ 0.419 µM) | 50 (≈ 105 µM) | 25 (≈ 52.4 µM) | 0.78 (≈ 1.63 µM)
N[C@@H]1CCC[C@@H]2CN(c3nc4c(cc3F)c(=O)c(C(=O)O)cn4-c3ccc(O)cc3)C[C@@H]21 | – | 3.13 (≈ 7.14 µM) | 0.4 (≈ 0.912 µM) | 6.25 (≈ 14.3 µM) | 3.13 (≈ 7.14 µM) | 0.4 (≈ 0.912 µM) | – | – | – | – | –
C[C@H](N)[C@H]1CCN(c2nc3c(cc2F)c(=O)c(C(=O)O)cn3-c2ccc(O)cc2)C1 | – | 3.13 (≈ 7.59 µM) | 0.78 (≈ 1.89 µM) | 3.13 (≈ 7.59 µM) | 3.13 (≈ 7.59 µM) | 0.78 (≈ 1.89 µM) | – | – | – | – | –
O=C(O)c1cn(C2CC2)c2cc(N3CCNCC3)c(F)cc2c1=O [CIPROFLOXACIN] | – | – | – | – | – | – | 0.25 (≈ 0.754 µM) | – | – | 1 (≈ 3.02 µM) | 0.5 (≈ 1.51 µM)

The next lines start with results.

MIC (Staphylococcus aureus [1]) [µg/mL] | MIC (Escherichia coli [2]) [µg/mL] | MIC (Staphylococcus aureus [3]) [µg/mL] | MIC (Pseudomonas aeruginosa [4]) [µg/mL] | MIC (Enterococcus faecalis [5]) [µg/mL] | MIC (Staphylococcus aureus [6]) [µg/mL] | Structure (SMILES) | MIC (Staphylococcus aureus [7]) [µg/mL] | MIC (Escherichia coli [8]) [µg/mL] | MIC (Pseudomonas aeruginosa [9]) [µg/mL] | MIC (Enterococcus faecalis [10]) [µg/mL] | MIC (Staphylococcus aureus [11]) [µg/mL]
0.78 (≈ 2.03 µM) | 0.4 (≈ 1.04 µM) | 0.4 (≈ 1.04 µM) | 1.56 (≈ 4.07 µM) | 6.25 (≈ 16.3 µM) | – | O=C(O)c1cn(-c2ccc(O)cc2)c2cc(N3CCNCC3)c(F)cc2c1=O | – | – | – | – | –
– | 1.56 (≈ 3.68 µM) | 0.4 (≈ 0.942 µM) | 1.56 (≈ 3.68 µM) | 3.13 (≈ 7.37 µM) | 0.4 (≈ 0.942 µM) | O=C(O)c1cn(-c2ccc(O)cc2)c2nc(N3CC4CCCNC4C3)c(F)cc2c1=O (stereo not drawn) | – | – | – | – | –
– | 0.4 (≈ 1 µM) | 0.4 (≈ 1 µM) | 0.78 (≈ 1.96 µM) | 1.56 (≈ 3.92 µM) | 0.4 (≈ 1 µM) | C[C@H]1CN(c2nc3c(cc2F)c(=O)c(C(=O)O)cn3-c2ccc(O)cc2)C[C@H]1N | – | – | – | – | –
– | 1.56 (≈ 3.78 µM) | 1.56 (≈ 3.78 µM) | 12.5 (≈ 30.3 µM) | 6.25 (≈ 15.2 µM) | 1.56 (≈ 3.78 µM) | C[C@H](N)[C@@H]1CCN(c2nc3c(cc2F)c(=O)c(C(=O)O)cn3-c2ccc(O)cc2)C1 | – | – | – | – | –
– | 0.2 (≈ 0.487 µM) | 0.4 (≈ 0.975 µM) | 0.78 (≈ 1.9 µM) | 0.78 (≈ 1.9 µM) | 0.2 (≈ 0.487 µM) | N[C@H]1CN(c2nc3c(cc2F)c(=O)c(C(=O)O)cn3-c2ccc(O)cc2)CC12CC2 | – | – | – | – | –
– | 0.1 (≈ 0.236 µM) | 0.2 (≈ 0.471 µM) | 6.25 (≈ 14.7 µM) | 1.56 (≈ 3.68 µM) | 0.2 (≈ 0.471 µM) | CN1CCC2CN(c3nc4c(cc3F)c(=O)c(C(=O)O)cn4-c3ccc(O)cc3)CC21 (stereo not drawn) | – | – | – | – | –
– | 0.1 (≈ 0.252 µM) | 0.2 (≈ 0.505 µM) | 0.78 (≈ 1.97 µM) | 0.78 (≈ 1.97 µM) | 0.2 (≈ 0.505 µM) | N[C@@H]1[C@H]2CN(c3nc4c(cc3F)c(=O)c(C(=O)O)cn4-c3ccc(O)cc3)C[C@@H]12 | – | – | – | – | –
– | 0.4 (≈ 1 µM) | 0.4 (≈ 1 µM) | 0.78 (≈ 1.96 µM) | 1.56 (≈ 3.92 µM) | 0.4 (≈ 1 µM) | C[C@@H]1CN(c2nc3c(cc2F)c(=O)c(C(=O)O)cn3-c2ccc(O)cc2)C[C@H]1N | – | – | – | – | –
